From article PMC11904481 (ESMO Open, 2025)

System: patients with locally advanced unresectable or metastatic, relapsed and/or refractory nonhematological malignancies
Experiment: Phase I safety: adverse events
Type: in vivo, human
Outline: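 Adverse events were graded by NCI CTCAE v4.03 across three i.v. schedules of the test compound (0.45-11.3 mg/kg; weekly per 28-day cycle, or days 1, 4, 8 ±11, 15 per 21-day cycle). Special-interest events covered retinal dysfunction symptoms and documented retinal disorders. Clustered signs were grouped as 'infusion reaction'. QTc was calculated with the Fridericia correction.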

[1] = schedule 3 cohort 5, 11.3 mg/kg
[2] = schedule 3 cohort 6, 11.3 mg/kg
[3] = schedules 1/2 cohort 1, 0.45 mg/kg

## O=C1Nc2cc3[nH]nc(-c4ccncc4)c3cc2CN1Cc1ccccc1 [KO-947]
Schedule 3 cohort 4, 7.2 mg/kg
  AESI: Photopsia: 1 (33) n (%)
  AESI: Retinal detachment: 1 (33) n (%)
  AESI: Subretinal fluid: 0 n (%)
  AESI: Total number of AEs: 14 n
  AESI: Vitreous floaters: 0 n (%)
  Patients with ≥1 treatment-related TEAE: 3 (100) n (%)
  Total number of treatment-related TEAEs: 38 n
  Treatment-related TEAE: Blurred vision: 1 (33) n (%)
  Treatment-related TEAE: Dermatitis acneiform: 1 (33) n (%)
  Treatment-related TEAE: Diarrhea: 2 (67) n (%)
  Treatment-related TEAE: Dyspepsia: 1 (33) n (%)
  Treatment-related TEAE: Infusion-related reaction: 1 (33) n (%)
  Treatment-related TEAE: Macular edema: 1 (33) n (%)
  Treatment-related TEAE: Photopsia: 1 (33) n (%)
  Treatment-related TEAE: QTc prolongation: 0 n (%)
  Treatment-related TEAE: Retinal detachment: 1 (33) n (%)
  Treatment-related TEAE: Subretinal fluid: 0 n (%)
  Treatment-related TEAE: Vitreous floaters: 0 n (%)
[1]
  AESI: Blurred vision: 4 (67) n (%)
  AESI: Detachment of retinal pigment epithelium: 1 (17) n (%)
  AESI: Eye disorders: 6 (100) n (%)
  AESI: Macular edema: 2 (33) n (%)
  AESI: Patients with ≥1 AE: 6 (100) n (%)
  AESI: Photopsia: 1 (17) n (%)
  AESI: Retinal detachment: 1 (17) n (%)
  AESI: Subretinal fluid: 1 (17) n (%)
  AESI: Total number of AEs: 16 n
  AESI: Vitreous floaters: 1 (17) n (%)
  Patients with ≥1 treatment-related TEAE: 6 (100) n (%)
  Total number of treatment-related TEAEs: 50 n
  Treatment-related TEAE: Blurred vision: 4 (67) n (%)
  Treatment-related TEAE: Dermatitis acneiform: 4 (67) n (%)
  Treatment-related TEAE: Diarrhea: 2 (33) n (%)
  Treatment-related TEAE: Dyspepsia: 1 (17) n (%)
  Treatment-related TEAE: Infusion-related reaction: 2 (33) n (%)
  Treatment-related TEAE: Macular edema: 2 (33) n (%)
  Treatment-related TEAE: Photopsia: 1 (17) n (%)
  Treatment-related TEAE: QTc prolongation: 1 (17) n (%)
  Treatment-related TEAE: Retinal detachment: 1 (17) n (%)
  Treatment-related TEAE: Subretinal fluid: 1 (17) n (%)
  Treatment-related TEAE: Vitreous floaters: 1 (17) n (%)
[2]
  AESI: Blurred vision: 1 (33) n (%)
  AESI: Detachment of retinal pigment epithelium: 1 (33) n (%)
  AESI: Eye disorders: 2 (67) n (%)
  AESI: Macular edema: 0 n (%)
  AESI: Patients with ≥1 AE: 2 (67) n (%)
  AESI: Photopsia: 1 (33) n (%)
  AESI: Retinal detachment: 0 n (%)
  AESI: Subretinal fluid: 1 (33) n (%)
  AESI: Total number of AEs: 3 n
  AESI: Vitreous floaters: 0 n (%)
  Patients with ≥1 treatment-related TEAE: 3 (100) n (%)
  Total number of treatment-related TEAEs: 9 n
  Treatment-related TEAE: Blurred vision: 1 (33) n (%)
  Treatment-related TEAE: Dermatitis acneiform: 1 (33) n (%)
  Treatment-related TEAE: Diarrhea: 0 n (%)
  Treatment-related TEAE: Dyspepsia: 0 n (%)
  Treatment-related TEAE: Infusion-related reaction: 1 (33) n (%)
  Treatment-related TEAE: Macular edema: 0 n (%)
  Treatment-related TEAE: Photopsia: 1 (33) n (%)
  Treatment-related TEAE: QTc prolongation: 2 (67) n (%)
  Treatment-related TEAE: Retinal detachment: 0 n (%)
  Treatment-related TEAE: Subretinal fluid: 1 (33) n (%)
  Treatment-related TEAE: Vitreous floaters: 0 n (%)
Schedule 3 total N = 27
  AESI: Blurred vision: 9 (33) n (%)
  AESI: Eye disorders: 22 (82) n (%)
  AESI: Macular edema: 4 (15) n (%)
  AESI: Patients with ≥1 AE: 22 (82) n (%)
  AESI: Photopsia: 4 (15) n (%)
  AESI: Retinal detachment: 4 (15) n (%)
  AESI: Subretinal fluid: 6 (22) n (%)
  AESI: Total number of AEs: 50 n
  AESI: Vitreous floaters: 3 (11) n (%)
  Patients with ≥1 treatment-related TEAE: 25 (93) n (%)
  Total number of treatment-related TEAEs: 136 n
  Treatment-related TEAE: Blurred vision: 9 (33) n (%)
  Treatment-related TEAE: Dermatitis acneiform: 6 (22) n (%)
  Treatment-related TEAE: Diarrhea: 6 (22) n (%)
  Treatment-related TEAE: Dyspepsia: 3 (11) n (%)
  Treatment-related TEAE: Infusion-related reaction: 6 (22) n (%)
  Treatment-related TEAE: Macular edema: 4 (15) n (%)
  Treatment-related TEAE: Photopsia: 4 (15) n (%)
  Treatment-related TEAE: QTc prolongation: 3 (11) n (%)
  Treatment-related TEAE: Retinal detachment: 4 (15) n (%)
  Treatment-related TEAE: Subretinal fluid: 6 (22) n (%)
  Treatment-related TEAE: Vitreous floaters: 3 (11) n (%)
[3]
  AESI: Blurred vision: 0 n (%)
  AESI: Eye disorders: 0 n (%)
  AESI: Macular edema: 0 n (%)
  AESI: Retinal edema: 0 n (%)
  AESI: Subretinal fluid: 0 n (%)
  AESI: Vitreous floaters: 0 n (%)
  Patients with ≥1 AESI: 0 n (%)
  Patients with ≥1 treatment-related TEAE: 1 (100) n (%)
